# Experimental data collected from several papers.
# Protocols differ between the studies behind these lines.
# Cell line: MCF7
# Effect on: cell growth or viability
Structure (SMILES),test,conditions,IC50
FC(F)(F)c1cccc(Nc2ncnc3ccc(Nc4ccccc4)cc23)c1,MTT,24 h,11.4 µM
Cc1ccc2nc(-c3ccc(Cl)cc3)[nH]c2c1,MTT,48 h,25.6 µM
CCOC(=O)/C=C1\S/C(=N\C(=O)c2ccc3ccccc3c2)N(C2CCCCC2)C1=O,,48 h,14.9 µM
CS(=O)(=O)c1nc(N)n(-c2ccc(C(=O)O)cc2)n1,MTT,,21.9 µM
COc1cc(/C=C/C(=O)c2ccc(NC(=O)c3ccccc3CN3C(=O)c4ccccc4C3=O)cc2)cc(OC)c1OC,MTT,72 h,1.88 µM
Fc1ccc(-c2nc3ccccc3[nH]2)cc1,MTT,48 h,68 µM
COc1ccc(O)c(/C=N/c2nc(SC)nn2-c2ccc(C(=O)O)cc2)c1,MTT,,27.3 µM
O=c1c(O)c(-c2ccc(O)c(O)c2)oc2cc(O)cc(O)c12,WST-1,48 h,11.7 µM
CCN(CC)CCn1cccc1/C=N/NC(=O)Nc1cc2c(Nc3ccc(F)c(Cl)c3)ncnc2cc1O[C@H]1CCOC1,MTT,72 h,1.28 µM
CC(=O)O[C@H]1C(=O)[C@@]2(C)[C@H]([C@H](OC(=O)c3ccccc3)[C@]3(O)C[C@H](OC(=O)[C@H](O)[C@@H](NC(=O)c4ccccc4)c4ccccc4)C(C)=C1C3(C)C)[C@]1(OC(C)=O)CO[C@@H]1C[C@@H]2O,MTT,48 h,2.35 µM
CC1(C)CC[C@]2(C(=O)O)CC[C@]3(C)C(=CC[C@@H]4[C@@]5(C)CC[C@H](O)C(C)(C)[C@@H]5CC[C@]43C)[C@@H]2C1,MTT,48 h,> 100 µM
CCN(CC)C(=S)NC(=O)c1ccc2ccccc2c1,,48 h,4.72 µM
COc1cc2ncnc(Nc3ccc(F)c(Cl)c3)c2cc1NC(=O)N/N=C/c1cccn1CCCN1CCCC1,MTT,72 h,1.33 µM
Oc1ccccc1-c1nc2ccccc2[nH]1,MTT,48 h,> 100 µM
O=C(N/N=C/c1cccn1CCCN1CCOCC1)Nc1cc2c(Nc3ccc(F)c(Cl)c3)ncnc2cc1O[C@H]1CCOC1,MTT,72 h,5.57 µM
COc1ccc(-c2nn(-c3ccc(S(C)(=O)=O)cc3)cc2/C=N/N=c2\[nH]c(-c3ccc(Br)cc3)cs2)cc1,MTT,48 h,3.18 µM
CC(C)(C)c1ccc(S(=O)(=O)NN=Cc2cn(CCN3CCOCC3)c3ccccc23)cc1,MTT,48 h,67.8 µM
CN1CCN(C/C=N/NC(=O)Nc2cc3c(Nc4ccc(F)c(Cl)c4)ncnc3cc2O[C@H]2CCOC2)CC1,MTT,72 h,2.04 µM
Fc1ccc(-c2nc3ccccc3n2Cc2ccccc2)cc1,MTT,,31.5 µM
CC(C)NCC(O)COc1cc2ccccc2cc1OCC(O)CNC(C)C (stereo not shown),MTT,72 h,> 75 µM
COc1cc2ncnc(Nc3ccc(F)c(Cl)c3)c2cc1NC(=O)N/N=C/CN1CCN(C)CC1,MTT,72 h,8.76 µM
CC[C@H](C)C(=O)O[C@H]1C[C@H](O)C=C2C=C[C@H](C)[C@H](CC[C@@H](O)C[C@@H](O)CC(=O)O)[C@H]21,SRB,72 h,98 µg/mL
Clc1ccccc1-c1nc2ccccc2[nH]1,MTT,48 h,69 µM
Cc1nc(Nc2ncc(C(=O)Nc3c(C)cccc3Cl)s2)cc(N2CCN(CCO)CC2)n1,MTT,48 h,7.99 µM
Cc1ccc2nc(-c3ccc(Cl)cc3)n(Cc3ccccc3)c2c1,MTT,,5.66 µM
COCO[C@H]1C[C@H]2OC(C)(C)OC[C@]23[C@@H]2[C@@H](CC[C@]3(O)C1)[C@@]1(OCOC)CC[C@H](CO)[C@@]1(C)C[C@H]2OCOC,resazurin,72 h,> 100 µM
CC/C(=C(/c1ccc(OCCNC)cc1)c1ccc(B2OC(C)(C)C(C)(C)O2)cc1)c1ccccc1,,5 days,0.708 µM
Oc1ccc(Br)cc1-c1nc2ccccc2[nH]1,MTT,48 h,5.1 µM
COc1ccc(C(=O)O[C@@H]2CN3Cc4c(cc5c(c4OC)OCO5)[C@@]24C=C[C@H](OC)C[C@@H]34)cc1OC,WST-1,,4.9 µM
O=C(NC(=S)N1CCCCC1)c1ccc2ccccc2c1,,48 h,7.32 µM
Oc1ccccc1-c1ccc2ncnc(Nc3cccc(C(F)(F)F)c3)c2c1,MTT,24 h,7.13 µM
Oc1c(I)cc(Cl)c2cccnc12,MTT,48 h,50.2 µM
CC1CCC(OCn2c[n+](Cc3ccccc3)c3ccccc32)CC1 (stereo not shown),MTT,72 h,27 µM
CNc1nc2ccccc2n2c(-c3cccc(OC)c3)cnc12,neutral red,96 h,0.217 µM
COc1ccc(-c2csc(Nc3ccc4c(O)ncnc4c3)n2)cc1,MTT,,9.75 µM
F[B-](F)(F)F.[Fe+3].c1cc[cH-]c1.c1cc[cH-]c1,MTT,,150 µM
COc1cccc2c1C(=O)c1c(O)c3c(c(O)c1C2=O)C[C@@](O)(C(=O)CO)C[C@@H]3O[C@H]1C[C@H](N)[C@H](O)[C@H](C)O1,MTT,48 h,0.964 µg/mL
Oc1ncnc2cc(Nc3nc(-c4ccc(F)cc4)cs3)ccc12,MTT,,3.71 µM
C[C@H]1[C@@H](O)O[C@@H]2O[C@@]3(C)CC[C@H]4[C@H](C)CC[C@@H]1[C@@]24OO3,CCK-8,48 h,> 50 µM
O=C(NC(=S)N1CCCC1)c1ccc2ccccc2c1,,48 h,3.62 µM
CCN(CC)C/C=N/NC(=O)Nc1cc2c(Nc3ccc(F)c(Cl)c3)ncnc2cc1OC,MTT,72 h,3.28 µM
COc1cc2c(Nc3ccc(NC(=O)c4ccccc4)cc3)ncnc2cc1OCCCN1CCOCC1,MTS,48 h,3.1 µM
COc1ccnc(Nc2ccc3ncnc(Nc4cccc(C(F)(F)F)c4)c3c2)c1,MTT,24 h,5.84 µM
O=C1Nc2c(C(F)(F)F)cccc2[C@@]1(c1ccc(O)cc1)c1ccc(OC(F)(F)F)cc1,resazurin,72 h,0.014 µM
Cc1cc(C)n(-c2nc(Nc3ccc(Br)cc3)nc(N3CCOCC3)n2)n1,MTT,72 h,4.53 µM
COc1ccc(S(=O)(=O)NN=Cc2cn(CCN3CCOCC3)c3ccccc23)cc1,MTT,48 h,62.8 µM
COc1cc2ncnc(Nc3ccc(F)c(Cl)c3)c2cc1NC(=O)N/N=C/c1cccn1CCN1CCN(C)CC1,MTT,72 h,1.85 µM
CSc1nc(/N=C/c2cc([N+](=O)[O-])ccc2O)n(-c2ccc(C(=O)O)cc2)n1,MTT,,20 µM
O=[N+]([O-])c1ccc(S(=O)(=O)NN=Cc2cn(CCN3CCOCC3)c3ccccc23)cc1,MTT,48 h,82 µM
